Assay outcomes (PubChem)
KCNQ1 act – potentiators or activators of KCNQ1 channel, primary screen, cell-based, thallium flux, high-throughput; Potassium voltage-gated channel subfamily KQT member 1 (Homo sapiens), P51787; CHO-K1 KCNQ1, thallium flux FluxOR fluorescence; active compounds read high; B-score at 10 µM; 0.35% of 310,000 active;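 active means fluorescence ratio B-score, a plate-corrected score, at least three library SD, with initial intensity B-score within 5 SD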
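Medium – assay buffer, equal DMSO in all wells · Material – CHO-K1 cell line with stable KCNQ1 potassium channel expression · Signal – kinetic FluxOR thallium fluorescence, 10-s 1-Hz baseline, 110-s post-stimulus read · Compound – single concentration per compound, DMSO matched to controls · Schedule – 37 °C overnight plating, 90-min dark dye load, 20-min compound pretreatment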
KCNQ1 block – inhibitors of human KCNQ1 channel, primary screen, cell-based, thallium flux, high-throughput; CHO-K1 KCNQ1, FluxOR thallium flux fluorescence; active compounds read high; B-score at 10 µM; 1.3% of 310,000 active;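 active means compounds whose thallium flux B-score, printed positive for inhibition, exceeds three library SD while starting fluorescence stays within three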;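 further: channel opened by potassium depolarization with thallium stimulus after 20 min compound exposure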
Kir21 block – inhibitors of mouse Kir2.1 inward-rectifier potassium channel | Inward rectifier potassium channel 2 (Mus musculus), P35561 | HEK293-Kir2.1, FluxOR thallium flux fluorescence; active compounds read low | B-score at 10 µM | 0.85% of 310,000 active | AID 1672, 2009;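 active means fluorescence ratio B-score at or below minus 3 SD of library scores, with starting-brightness B-score within 2 SD, cut at about -4.2 in these data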;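 further: channel flux triggered by added potassium and thallium sulfate stimulus; B-score of peak minus minimum fluorescence over baseline after thallium stimulus; more negative B-score means stronger Kir2.1 block with less thallium influx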
hERG rescue – hERG rescue from dofetilide block, primary screen, cell-based, CHO-hERG, FluxOR thallium flux, dofetilide IC70; dofetilide IC70 present; activation (rescue from dofetilide block), less the hit threshold, % at 10 µM; AID 1511, 2009; 0.51% of 310,000 active; Voltage-gated inwardly rectifying potassium channel KCNH2 (Homo sapiens), Q12809;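 active means activation above the mean of controls blocked by dofetilide plus 5 SD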;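 further: thallium influx through hERG after potassium depolarization seen as dye fluorescence rise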
KCNK3 block – human KCNK3 channel inhibitors, primary screen, CHO cells, FluxOR thallium flux, B-score; FluxOR fluorescence; active compounds read low; B-score at 10 µM; Potassium channel subfamily K member 3 (Homo sapiens), O14649; AID 602410, 2012; 0.84% of 340,000 active;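 active means B-score under library mean minus 4 SD, starting fluorescence ratio at most library mean plus 5 SD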;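 further: more negative B-score means stronger inhibition of thallium flux through KCNK3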
KCNK9 inh – KCNK9 potassium channel inhibitors, primary screen, HEK293 cells, thallium flux; Potassium channel subfamily K member 9 (Homo sapiens), Q9NPC2; FluxOR thallium flux fluorescence; active compounds read low; B-score at 10 µM; 1.2% of 310,000 active; AID 488922, 2010;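 active means ratio B-score over 3 SD below the library mean, with starting fluorescence within 5 SD of its mean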;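 further: negative B-score means less thallium flux so channel inhibition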
Target sequence (Q9NPC2 whole entry, looked up): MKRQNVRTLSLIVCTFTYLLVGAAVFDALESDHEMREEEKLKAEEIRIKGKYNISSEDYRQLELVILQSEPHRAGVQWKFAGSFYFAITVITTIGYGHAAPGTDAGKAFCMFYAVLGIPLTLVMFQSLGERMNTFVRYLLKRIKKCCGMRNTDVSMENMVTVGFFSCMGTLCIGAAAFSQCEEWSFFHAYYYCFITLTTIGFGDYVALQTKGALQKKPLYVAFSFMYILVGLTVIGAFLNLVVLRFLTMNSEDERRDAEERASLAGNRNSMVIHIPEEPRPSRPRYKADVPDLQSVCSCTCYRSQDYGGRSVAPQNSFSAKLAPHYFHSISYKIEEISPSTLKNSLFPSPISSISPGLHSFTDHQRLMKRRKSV
Numbers without * were called inactive; i = inactive; x = not tested or not shown. In the library only some 3.7% were active in any assay of this set; here they are far more common.

SMILES | KCNQ1 act | KCNQ1 block | Kir21 block | hERG rescue | KCNK3 block | KCNK9 inh
CC(C)(C)c1cc([N+](=O)[O-])cc(C(C)(C)C)c1O | i | 6* | -1.3 | -18 | x | i
C[CH2][Hg][S]c1ccccc1C(=O)O | x | x | x | x | i | x
C[n+]1c(-c2ccccc2)cc(-c2ccc(O)cc2)cc1-c1ccccc1 | i | i | -0.46 | -23 | i | i
CC[n+]1c(/C=C/N(C)c2ccccc2)sc2ccc(Cl)cc21 | i | 6* | 0.38 | -23 | i | i
Cc1cc(-c2ccccc2)cc(-c2ccccc2)[n+]1CCc1ccccc1 | i | 8* | -6.9* | -26 | i | -8*
CN1CCN(c2cc(N3CCCC3)c([N+](=O)[O-])cc2F)CC1 | 9* | i | -1.1 | -12 | i | i
CC/C(=N\NC(=O)c1ccccc1)c1c(O)n(C2CCCCC2)c(=O)[nH]c1=O | i | 7* | 1.1 | -14 | i | i
c1ccc(NC2=NCCS2)cc1 | i | i | -0.9 | -10 | i | i
CCCCn1c(=O)c(C(=O)Nc2ccc(C)cn2)c(O)c2ccccc21 | i | i | -0.48 | -6 | i | -7.7*
Oc1cc2c(cc1CN1CCN(c3ccc(F)cc3)CC1)OCO2 | i | i | 0.21 | -9 | i | i
COc1cccc(CC(=O)N2CCN(Cc3cccc(Cl)c3)CC2)c1 | 8* | i | -0.25 | -5 | i | i
O=C(O)C1C2c3ccccc3C(O)C1(C(=O)O)c1ccccc12 (stereo not drawn) | x | x | x | x | i | x
CN1CCN(CC#CCOc2ccc(Cl)cc2)CC1 | i | i | -0.99 | 9.8* | i | i
O=C1NC(=O)N(Cc2ccccc2Cl)C(=O)/C1=C/N1CCOCC1 | i | i | -0.82 | 8.0* | i | i
COc1ccc(S(=O)(=O)N2Cc3cnnn3-c3ccccc3C2C#N)cc1 (stereo not drawn) | x | x | x | x | i | x
CCCCc1ccc(NC2=NCCCS2)cc1 | i | i | -4.9* | -18 | i | i
COC1CC(OC2CCC3(C)C(CCC4C3CCC3(C)C(C5=CC(=O)OC5)C(OC(C)=O)CC43O)C2)OC(C)C1OC1OC(COC2OC(CO)C(O)C(O)C2O)C(O)C(O)C1O (stereo not drawn) | i | i | -1.3 | -2 | x | i
CCOc1cc(CNCCc2c[nH]c3ccccc23)cc(Cl)c1OCC | i | i | -7.6* | -18 | i | i
CCCCS(=O)(=O)N1CCN(C(=N)N[N+](=O)[O-])CC1 | i | i | 0.03 | -9 | i | i
COC(=O)C1=C(c2c(C)noc2C)C[C@@H]2CC[C@H]1N2C(=O)NCCCOC(C)C | x | x | x | x | i | x
C(#CCN1CCOCC1)COCC#Cc1ccccc1 | i | i | -2.2 | 5.3* | i | i
CCCCCn1c(=O)c(C(=O)Nc2ncccc2C)c(O)c2ccccc21 | i | i | 1.7 | -7 | i | i
c1ccc(C[n+]2ccccc2)cc1 | i | 7* | -1.1 | -7 | i | i
CCN1/C(=C\C=C\C2=[N+](CC)c3ccccc3C2(C)C)C(C)(C)c2ccccc21 | i | 21* | -13 | -56 | i | i
Cn1cccc1CNCCc1ccccc1 | i | i | -1.5 | 6.4* | x | i
SMILES | KCNQ1 act | KCNQ1 block | Kir21 block | hERG rescue | KCNK3 block | KCNK9 inh
CCc1ccc2c(CN3CC=C(c4ccccc4)CC3)cc(=O)oc2c1 | i | i | 1.7 | -10 | i | i
COC(=O)C(C)Oc1cc(C)cc2oc(=O)c3c(c12)CCCC3 (stereo not drawn) | i | i | -2.4 | -6 | -9.2* | i
Cc1cc[n+](Cc2ccccc2)cc1 | i | i | 0.02 | -2 | i | i
CCOP(=O)(CCP(=O)(OCC)OCC)OCC.C[CH2][Sn]([Cl])([Cl])[CH2]C | x | x | x | x | i | x
O=[N+]([O-])c1ccc(N2CCCCCC2)c2ncccc12 | i | i | -0.15 | -4 | i | -7.7*
O=c1ccc2c(O)c3ccoc3cc2o1 | x | x | x | x | i | x
CCCCCn1c(=O)c(C(=O)Nc2ccccc2N)c(O)c2ccccc21 | i | i | 1.9 | -1 | i | i
O=[N+]([O-])c1ccc(-[n+]2c(-c3ccccc3)cc(-c3ccccc3)cc2-c2ccccc2)cc1 | i | i | -2 | -10 | i | i
Oc1ccccc1C1NCc2ccccc2-n2cccc21 (stereo not drawn) | i | i | -4.5* | -3 | i | i
N#CC(=C(O)c1ccc(S(=O)(=O)N(CCCl)CCCl)cc1)c1nc2ccccc2[nH]1 | x | x | x | x | i | x
CNCCCc1ccccc1 | i | i | -0.03 | 6.5* | i | i
CC(=O)OC(C)(C)/C=C/C(=O)C(C)(O)C1[C@H](O)C[C@@]2(C)C3CC=C4C(CC[C@@H](O)C4(C)C)[C@]3(CO)C(=O)C[C@]12C (stereo partly drawn) | 13* | i | -1.1 | 3 | i | i
O=C(CCCN1CCC2(CC1)C(=O)NCN2c1ccccc1)c1ccc(F)cc1 | 23* | i | -0.38 | -15 | i | i
CC(NCc1ccc(Cl)c(Cl)c1)C(O)c1ccccc1 (stereo not drawn) | i | i | -4.6* | -6 | i | i
COc1ccc(CCNCc2ccc(SC)cc2)cc1 | i | i | -5.5* | -10 | x | i
COc1cc(OC)c(OC)cc1CNCCc1cccc(F)c1 | i | i | -0.94 | -4 | i | i
COc1ccc(C2CN(C)CC2C(=O)c2ccc(F)cc2)cc1Cl (stereo not drawn) | i | i | 0.92 | -14 | i | i
Clc1ccc(CNCCc2ccc3c(c2)OCO3)cc1 | i | i | -8.8* | -10 | i | i
CC1(C)CC[C@]2(C)CC[C@]3(C)C4C[C@@H]5OO[C@@]6(O5)C(CCCC6(C)C)[C@]4(C)CC[C@@]3(C)C2C1 (stereo partly drawn) | x | x | x | x | i | x
O=C1NC(=O)N(Cc2cccs2)C(=O)/C1=C/c1ccc(N2CCOCC2)cc1 | i | i | 2.7 | -13 | i | i
